From ChEMBL document CHEMBL1255309, “Relationship between antimalarial activity and heme alkylation for spiro- and dispiro-1,2,4-trioxolane antimalarials” (Antimicrob Agents Chemother, 2008)

What was measured:
[1] = Induction of heme alkylation of Fe(II) heme assessed as loss of heme at 10 uM in presence of 50% ACN-H2O with excess sodium dithionite under argon at 20 degC by spectrophotometry
Method in brief: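 Fe(II) heme (10 μM final; hemin reduced by excess sodium dithionite) in 50% ACN-water under continuous argon, 20°C, stirred; reaction started with peroxide at 10 μM final. Soret absorbance (418 nm) read every 0.1 s, converted to heme concentration via linear calibration (ε = 1.26 × 10⁵ M⁻¹ cm⁻¹); heme loss measured at completion (t = 30 s). n = 3.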

[2] = test system: Plasmodium falciparum; assay: Antimalarial activity against chloroquine-resistant Plasmodium falciparum K1; type: functional, organism-based
[3] = Induction of heme alkylation of Fe(II) heme assessed as adduct A472 absorbance change at completion of reaction at 10 uM in presence of 50% ACN-H2O with excess sodium dithionite under argon at 20 degC by spectrophotometry
Method in brief: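 Reduced heme made from hemin (10 μM final) in 50% ACN-water (from 0.5 mM stock in 0.1 M NaOH) with excess sodium dithionite, argon-purged sealed cell, stirred at 20°C; peroxide added to 10 μM final. Product formation followed as A472, normalized to initial 418 nm heme absorbance; taken at completion (t = 30 s). n = 3.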

SMILES	inhibition [1] [%]	IC50 [2] [µM]	deltaA [3]
c1ccc([C@@H]2OOC3(O2)C2CC4CC(C2)CC3C4)cc1 (stereo partly drawn)	16	1.5	0.13
C[C@@H]1CC[C@H]2[C@@H](C)C(=O)O[C@@H]3O[C@@]4(C)CC[C@@H]1[C@]32OO4	15	–	0.12
C[C@H]1[C@H](OC(=O)CCC(=O)O)O[C@@H]2O[C@@]3(C)CC[C@H]4[C@H](C)CC[C@@H]1[C@@]24OO3 [ARTESUNATE]	44	0.0032	0.39
O=C(O)[C@H]1CC[C@]2(CC1)OO[C@]1(O2)C2CC3CC(C2)CC1C3	74	0.049	0.89
CC1(C)CC[C@]2(CC1)OO[C@]1(O2)C2CC3CC(C2)CC1C3	82	0.0079	0.77
CC(C)(O)[C@H]1CC[C@]2(CC1)OO[C@]1(O2)C2CC3CC(C2)CC1C3	30	0.21	0.23
O=S(=O)(O)OC[C@H]1CC[C@]2(CC1)OO[C@]1(O2)C2CC3CC(C2)CC1C3	81	0.25	0.85
NC[C@H]1CC[C@]2(CC1)OOC1(O2)C2CC3CC(C2)CC1C3 (stereo partly drawn)	83	–	0.87
C1CCC2(CC1)OOC1(CCCCC1)O2	17	–	0.03
CO[C@H]1O[C@@H]2O[C@@]3(C)CC[C@H]4[C@H](C)CC[C@@H]([C@H]1C)[C@@]24OO3	24	–	–
c1ccc(C2(c3ccccc3)CCC3(CC2)OOC2(O3)C3CC4CC(C3)CC2C4)cc1 (stereo not drawn)	11	–	0.1
O=C(O)C[C@H]1CC[C@]2(CC1)OO[C@]1(O2)C2CC3CC(C2)CC1C3	83	0.11	0.87
C[C@H]1[C@@H](O)O[C@@H]2O[C@@]3(C)CC[C@H]4[C@H](C)CC[C@@H]1[C@@]24OO3 [ARTENIMOL]	28	0.00077	0.22
OC[C@H]1CC[C@@]2(CC1)OO[C@@]1(O2)C2CC3CC(C2)CC1C3	83	0.0026	0.78
C1CCC2(CC1)OOC1(O2)C2CC3CC(C2)CC1C3 (stereo not drawn)	86	0.0038	0.84
C1CC[C@]2(CC1)OO[C@]1(O2)C2CCCC1CCC2	9	0.34	0.03
CC(C)(N)CNC(=O)C[C@H]1CC[C@]2(CC1)OO[C@]1(O2)C2CC3CC(C2)CC1C3	83	–	0.89
OC[C@H]1CC[C@]2(CC1)OO[C@]1(O2)C2CC3CC(C2)CC1C3	83	0.0028	0.89
Clc1ccc([C@H]2CC[C@]3(CC2)OO[C@]2(O3)C3CC4CC(C3)CC2C4)cc1	84	0.02	0.84
C[C@@]1(c2ccccc2)OOC2(O1)C1CC3CC(C1)CC2C3 (stereo partly drawn)	67	0.01	0.63
CCC[C@H]1CC[C@]2(CC1)OO[C@]1(O2)C2CC3CC(C2)CC1C3	85	0.0036	0.8
O=C1C2CC3CC1CC(C2)[C@]31OO[C@@]2(CCCCC2)O1	61	0.02	0.57
O=C1CCC2(CC1)OOC1(O2)C2CC3CC(C2)CC1C3 (stereo not drawn)	81	0.0017	0.88
CC(C)(C)[C@H]1CC[C@]2(CC1)OO[C@]1(O2)C2CC3CC(C2)CC1C3	34	0.2	0.25
c1ccc([C@H]2CC[C@]3(CC2)OO[C@]2(O3)C3CC4CC(C3)CC2C4)cc1	77	0.0065	0.79
